Assay results: ChEMBL document CHEMBL1157616, “Identification of 2-anilino-9-methoxy-5,7-dihydro-6H-pyrimido[5,4-d][1]benzazepin-6-ones as dual PLK1/VEGF-R2 kinase inhibitor chemotypes by structure-based lead generation” (J Med Chem, 2010)
Active and inactive are the calls of the source.

Legend:
[1] = tested on: NCI60; assay: Antiproliferative activity against human NCI60 cells at 10 uM after 48 hrs by sulforhodamine B assay; type: functional, cell-based
Outline: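 NCI 60-cell-line prescreen with compound given once at 10 μM. Cells grown in RPMI 1640 with 5% FBS and 2 mM L-glutamine, plated 24 h before dosing, then exposed 48 h at 37 °C. Fixed with cold TCA, stained with SRB, absorbance read at 515 nm, and percent growth taken relative to time-zero and control wells.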

[2] = target: T1, Serine/threonine-protein kinase PLK1 (Homo sapiens, UniProt P53350); assay: Inhibition of PLK1 assessed as [33Pi] incorporation by microplate scintillation counting in presence of 1 uM ATP
T1 sequence (P53350 whole entry): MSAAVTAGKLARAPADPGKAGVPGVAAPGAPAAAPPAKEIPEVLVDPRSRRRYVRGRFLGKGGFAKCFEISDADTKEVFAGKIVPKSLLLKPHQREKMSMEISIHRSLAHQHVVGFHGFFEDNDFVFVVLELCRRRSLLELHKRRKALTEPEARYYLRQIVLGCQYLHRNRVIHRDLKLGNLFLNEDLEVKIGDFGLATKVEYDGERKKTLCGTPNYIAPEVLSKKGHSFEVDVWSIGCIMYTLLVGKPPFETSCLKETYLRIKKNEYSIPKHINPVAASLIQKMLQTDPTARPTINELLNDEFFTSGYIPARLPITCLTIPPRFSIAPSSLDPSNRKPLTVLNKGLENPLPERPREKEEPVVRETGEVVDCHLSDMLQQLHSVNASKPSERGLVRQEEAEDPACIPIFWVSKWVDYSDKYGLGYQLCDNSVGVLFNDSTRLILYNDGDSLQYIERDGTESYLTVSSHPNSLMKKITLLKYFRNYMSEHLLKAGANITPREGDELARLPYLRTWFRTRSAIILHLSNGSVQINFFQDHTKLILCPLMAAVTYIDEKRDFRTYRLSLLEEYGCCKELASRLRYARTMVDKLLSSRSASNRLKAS

[3] = target: T2, Insulin receptor (Homo sapiens, UniProt P06213); assay: Inhibition of INSR assessed as [33Pi] incorporation by microplate scintillation counting in presence of 1 uM ATP
T2 sequence (P06213 28-758 limits assumed): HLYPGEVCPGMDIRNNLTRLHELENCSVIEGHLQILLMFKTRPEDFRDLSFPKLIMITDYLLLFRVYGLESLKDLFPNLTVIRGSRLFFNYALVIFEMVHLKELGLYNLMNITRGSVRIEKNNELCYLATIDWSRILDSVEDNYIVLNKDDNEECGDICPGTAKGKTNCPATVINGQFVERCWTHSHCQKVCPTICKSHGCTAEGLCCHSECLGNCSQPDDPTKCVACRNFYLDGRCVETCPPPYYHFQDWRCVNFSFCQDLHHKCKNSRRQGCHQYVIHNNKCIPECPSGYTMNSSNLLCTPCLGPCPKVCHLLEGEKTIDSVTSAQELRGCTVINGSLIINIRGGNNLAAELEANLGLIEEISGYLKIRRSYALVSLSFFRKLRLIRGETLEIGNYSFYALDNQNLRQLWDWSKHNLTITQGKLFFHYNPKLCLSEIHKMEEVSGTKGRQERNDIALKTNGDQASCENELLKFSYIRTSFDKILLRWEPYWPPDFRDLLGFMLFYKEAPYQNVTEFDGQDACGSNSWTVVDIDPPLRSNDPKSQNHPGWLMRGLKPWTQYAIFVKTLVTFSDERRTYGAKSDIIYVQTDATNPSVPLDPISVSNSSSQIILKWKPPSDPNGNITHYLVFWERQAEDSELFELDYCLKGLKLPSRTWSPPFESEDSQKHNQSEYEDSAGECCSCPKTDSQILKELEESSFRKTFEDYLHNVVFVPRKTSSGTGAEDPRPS
T2 sequence (P06213 763-1382 limits assumed): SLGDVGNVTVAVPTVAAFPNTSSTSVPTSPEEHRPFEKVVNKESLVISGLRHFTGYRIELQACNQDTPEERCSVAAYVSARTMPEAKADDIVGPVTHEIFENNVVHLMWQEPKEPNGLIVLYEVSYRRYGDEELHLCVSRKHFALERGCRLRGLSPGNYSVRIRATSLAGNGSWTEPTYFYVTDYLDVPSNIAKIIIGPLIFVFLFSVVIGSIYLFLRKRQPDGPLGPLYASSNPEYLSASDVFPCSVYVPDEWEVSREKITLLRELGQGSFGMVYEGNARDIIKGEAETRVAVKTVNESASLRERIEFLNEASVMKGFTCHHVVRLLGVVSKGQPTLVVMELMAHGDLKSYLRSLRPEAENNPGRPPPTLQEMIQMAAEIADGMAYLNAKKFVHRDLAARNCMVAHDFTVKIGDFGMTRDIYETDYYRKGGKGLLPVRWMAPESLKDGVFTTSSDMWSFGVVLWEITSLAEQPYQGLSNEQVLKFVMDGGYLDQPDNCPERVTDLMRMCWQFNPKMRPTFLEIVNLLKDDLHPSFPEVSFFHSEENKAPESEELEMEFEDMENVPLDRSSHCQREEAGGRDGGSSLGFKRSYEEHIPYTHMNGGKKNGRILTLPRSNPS
Outline: (§1)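 Substrates: Poly(Glu,Tyr)4:1 for VEGFR2; Poly(Glu,Tyr) or Poly(Ala,Glu,Lys,Tyr) for INS-R; RBER-CHKtide or casein for PLK1. Incubated 30 °C, 80 min, stopped with 2% H3PO4. Singlicate; activity referenced to no-enzyme and no-inhibitor controls.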

[4] = target: T3, Vascular endothelial growth factor receptor 2 (Homo sapiens, UniProt P35968); assay: Inhibition of VEGFR2 assessed as [33Pi] incorporation by microplate scintillation counting in presence of 1 uM ATP; outline: as §1
T3 sequence (P35968 whole entry): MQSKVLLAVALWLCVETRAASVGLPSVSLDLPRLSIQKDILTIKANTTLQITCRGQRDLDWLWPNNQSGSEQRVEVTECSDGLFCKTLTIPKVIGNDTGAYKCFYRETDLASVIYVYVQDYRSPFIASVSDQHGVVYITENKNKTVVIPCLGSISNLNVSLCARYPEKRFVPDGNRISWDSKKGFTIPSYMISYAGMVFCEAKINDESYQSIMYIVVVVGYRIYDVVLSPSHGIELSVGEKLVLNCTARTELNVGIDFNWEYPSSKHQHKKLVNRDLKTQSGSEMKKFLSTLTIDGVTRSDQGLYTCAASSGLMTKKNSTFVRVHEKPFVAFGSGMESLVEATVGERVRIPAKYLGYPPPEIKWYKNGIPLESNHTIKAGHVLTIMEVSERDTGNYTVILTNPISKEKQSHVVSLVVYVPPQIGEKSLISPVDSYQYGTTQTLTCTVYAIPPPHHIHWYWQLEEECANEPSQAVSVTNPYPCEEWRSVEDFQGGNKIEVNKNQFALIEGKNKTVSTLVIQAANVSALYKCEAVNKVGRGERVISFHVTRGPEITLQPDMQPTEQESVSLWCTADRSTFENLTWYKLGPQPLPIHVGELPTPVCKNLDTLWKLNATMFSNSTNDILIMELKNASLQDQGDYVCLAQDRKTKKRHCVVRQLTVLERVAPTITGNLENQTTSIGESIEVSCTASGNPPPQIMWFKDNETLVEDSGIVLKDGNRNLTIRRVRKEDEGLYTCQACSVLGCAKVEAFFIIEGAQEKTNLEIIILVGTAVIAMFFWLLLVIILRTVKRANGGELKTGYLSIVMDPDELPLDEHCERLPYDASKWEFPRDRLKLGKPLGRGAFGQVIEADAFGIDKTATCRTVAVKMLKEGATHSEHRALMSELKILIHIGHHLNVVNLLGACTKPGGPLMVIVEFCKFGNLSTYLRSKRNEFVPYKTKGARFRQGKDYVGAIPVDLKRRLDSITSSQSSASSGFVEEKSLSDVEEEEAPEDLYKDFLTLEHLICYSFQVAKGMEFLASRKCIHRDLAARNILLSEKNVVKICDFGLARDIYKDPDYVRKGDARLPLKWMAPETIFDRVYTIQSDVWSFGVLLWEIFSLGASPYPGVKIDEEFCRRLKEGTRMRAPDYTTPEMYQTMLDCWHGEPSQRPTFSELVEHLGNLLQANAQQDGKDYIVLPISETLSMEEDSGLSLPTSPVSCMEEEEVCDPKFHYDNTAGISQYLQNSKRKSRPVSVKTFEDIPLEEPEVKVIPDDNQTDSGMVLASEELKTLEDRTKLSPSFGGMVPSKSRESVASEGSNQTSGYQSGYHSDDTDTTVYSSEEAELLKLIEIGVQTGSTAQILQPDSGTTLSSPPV

[5] = target: T3, Vascular endothelial growth factor receptor 2; details: HUE, 10 uM
[6] = tested on: CAKI-1; assay: Growth inhibition of human Caki1 cells after 48 hrs by sulforhodamine B assay; type: functional; details: CAKI-1, 48 h
Outline: (§2)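 NCI SRB assay with five drug concentrations, top concentration 100 μM, 48 h exposure at 37 °C in RPMI 1640/5% FBS. GI50 is the concentration giving [(Ti−Tz)/(C−Tz)]×100 = 50. Values are means of two independent runs on different dates, each run in duplicate.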

[7] = tested on: UACC-257; assay: Growth inhibition of human UACC257 cells after 48 hrs by sulforhodamine B assay; type: functional; details: UACC-257, 48 h; outline: as §2
[8] = target: T3, Vascular endothelial growth factor receptor 2; assay: Inhibition of VEGFR2 in HUE cells assessed as inhibition of VEGF-induced autophosphorylation treated for 90 mins before VEGF challenge by ELISA; type: cell-based
[9] = tested on: HUVEC; assay: Inhibition of angiogenesis in HUVEC assessed as inhibition of VEGF-induced sprout growth from cellular spheroids after 24 hrs; type: functional, cell-based; details: Homo sapiens
Outline: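 Spheroids of 500 primary HUVEC formed overnight in hanging drops, then embedded in collagen gel. Compound added with VEGF-A at 25 ng/mL final, incubated 37 °C for 24 h, then fixed in 4% paraformaldehyde. Cumulative sprout length measured by image analysis; the mean of 10 random spheroids counts as one data point. IC50 from curve fitting.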

[10] = tested on: IGROV-1; assay: Growth inhibition of human IGROV1 cells after 48 hrs by sulforhodamine B assay; type: functional; details: IGROV-1, 48 h; outline: as §2
[11] = target: T1, Serine/threonine-protein kinase PLK1; assay: Inhibition of PLK1 assessed as [33Pi] incorporation at 10 uM by microplate scintillation counting in presence of 1 uM ATP; outline: as §1
[12] = target: T3, Vascular endothelial growth factor receptor 2; assay: Inhibition of VEGFR2 assessed as [33Pi] incorporation at 10 uM by microplate scintillation counting in presence of 1 uM ATP; outline: as §1
[13] = target: T2, Insulin receptor; assay: Inhibition of INSR assessed as [33Pi] incorporation at 10 uM by microplate scintillation counting in presence of 1 uM ATP; outline: as §1

Structure (SMILES) | IC50 [2] [nM] | IC50 [3] [nM] | IC50 [4] [nM] | inhibition [5] | IC50 [8] [nM] | inhibition [11] [%] | inhibition [12] [%] | inhibition [13] [%] | Activity [1] | GI50 [6] [nM] | GI50 [7] [nM] | IC50 [9] [nM] | GI50 [10] [nM]
CCOc1ccc(Nc2ncc3c(n2)-c2ccc(OC)cc2NC(=O)C3)cc1 | 7300 | > 100000 | 52 |  | 290 |  |  |  | Active | 390 | 55000 | 1100 | 230
O=C1Cc2cnc(Nc3ccc(O)cc3)nc2-c2ccccc2N1 | > 100000 | > 100000 | 80 |  |  |  |  |  | Active | 2600 | > 100000 |  | 3000
CCOc1ccc(Nc2ncc3c(n2)-c2ccccc2NC(=O)C3)cc1 | > 100000 | > 100000 | 130 |  |  |  |  |  | Active | 750 | 27000 |  | 380
O=C1Cc2cnc3ncnn3c2-c2ccccc2N1 |  |  |  |  |  | < 30 | < 30 | < 30 | Active |  |  |  | 
COc1ccc(Nc2ncc3c(n2)-c2ccccc2NC(=O)C3)cc1O | 5700 | 24000 | 73 |  | 2400 |  |  |  | Active | 150 | 19000 |  | 250

More lines, in order of falling IC50 [2], values ahead:

IC50 [2] [nM] | IC50 [3] [nM] | IC50 [4] [nM] | inhibition [5] | IC50 [8] [nM] | inhibition [11] [%] | inhibition [12] [%] | inhibition [13] [%] | Structure (SMILES) | Activity [1] | GI50 [6] [nM] | GI50 [7] [nM] | IC50 [9] [nM] | GI50 [10] [nM]
1700 | > 100000 | 99 |  | 18600 |  |  |  | CCOc1ccc(Nc2ncc3c(n2)-c2cnccc2NC(=O)C3)cc1 | Active | 160 | > 100000 |  | 400
1400 | > 100000 | 87 | inactive |  |  |  |  | O=C1Cc2cnc(Nc3ccc(O)c(Cl)c3)nc2-c2cnccc2N1 | Active |  |  |  | 
360 | > 100000 | 11 |  | 430 |  |  |  | COc1ccc2c(c1)NC(=O)Cc1cnc(Nc3ccc(O)c(Cl)c3)nc1-2 | Active |  |  | 1200 | 
